Data on four compounds can be found in ChEMBL document CHEMBL1144988, “Stereoselective preparation of N-[(R,R)-(E)-1-(3,4-dichlorobenzyl)-3- (2-oxoazepan-3-yl)carbamoyl]allyl-N-methyl-3,5-bis(trifluoromethyl)benzamide, a potent and orally active dual neurokinin NK(1)/NK(2) receptor antagonist” (J Med Chem, 2003).

Data set [1] addresses Substance-P receptor (Homo sapiens, UniProt P25103). As to the kind of experiment: In vitro binding affinity towards Human Tachykinin receptor 1. The method in brief: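 Membranes from CHO cells expressing cloned human NK1 receptor, incubated with 3H-[Sar9,Met(O2)11]SP (0.5 nM final) in 20 mM HEPES, 1 mM MnCl2, pH 7.4, for 60 min at 28 °C. Nonspecific binding was defined with Sar9SP. Bound radioactivity was collected by filtration, washed with ice-cold 50 mM Tris pH 7.4, then counted by scintillation.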

Data set [2] addresses T1, Substance-K receptor (Homo sapiens, UniProt P21452).
T1 sequence (P21452 whole entry): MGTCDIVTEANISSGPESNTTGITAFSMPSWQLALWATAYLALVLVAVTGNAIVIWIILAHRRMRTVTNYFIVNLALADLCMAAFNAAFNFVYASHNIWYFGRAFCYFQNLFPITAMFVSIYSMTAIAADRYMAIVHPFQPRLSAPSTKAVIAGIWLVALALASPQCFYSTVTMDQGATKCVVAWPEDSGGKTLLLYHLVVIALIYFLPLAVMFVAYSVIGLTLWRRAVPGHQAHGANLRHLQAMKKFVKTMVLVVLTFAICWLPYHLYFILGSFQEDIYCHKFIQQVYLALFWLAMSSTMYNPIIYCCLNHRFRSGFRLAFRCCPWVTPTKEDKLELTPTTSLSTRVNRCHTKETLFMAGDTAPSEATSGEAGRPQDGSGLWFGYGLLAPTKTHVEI
Kind of data set: In vitro binding affinity towards Human Tachykinin receptor 2. The method in brief: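 Membranes from CHO cells expressing cloned human NK2 receptor, incubated with 125I-neurokinin A (1.4 nM final) in 20 mM HEPES, 1 mM MnCl2, pH 7.4, for 60 min at 28 °C. Nonspecific binding was defined with NKA. Bound radioactivity was collected by filtration, washed with ice-cold 50 mM Tris pH 7.4, then counted by scintillation.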

The target of data set [3] is Substance-P receptor (Cavia porcellus, UniProt P30547). Kind of data set: In vitro relative antagonist potency towards guinea pig Tachykinin receptor 1. The data set is classed as functional. Particulars: read-out: pA2 (converted).
Substance-P receptor (Cavia porcellus, UniProt P30547), sequence (P30547 whole entry): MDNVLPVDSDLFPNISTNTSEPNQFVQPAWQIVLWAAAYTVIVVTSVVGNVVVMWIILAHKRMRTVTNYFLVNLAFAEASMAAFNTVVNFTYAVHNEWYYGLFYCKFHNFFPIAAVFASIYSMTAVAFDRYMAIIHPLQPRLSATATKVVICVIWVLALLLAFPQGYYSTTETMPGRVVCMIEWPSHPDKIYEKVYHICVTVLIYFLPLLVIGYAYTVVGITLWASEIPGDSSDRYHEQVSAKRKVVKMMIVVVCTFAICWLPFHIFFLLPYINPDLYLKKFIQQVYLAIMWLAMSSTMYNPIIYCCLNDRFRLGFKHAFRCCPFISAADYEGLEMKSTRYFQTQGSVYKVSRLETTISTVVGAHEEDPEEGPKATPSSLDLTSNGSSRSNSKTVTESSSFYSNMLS
A short description of data set [4]: Area Under the concentration-time curve from zero time to 24 hr in guinea pig when given at a dose of 3 mg/kg intravenously. The data set is classed as ADME, organism-based, Cavia porcellus. Set-up: time < 24 hr, dose 3 mg/kg, route intravenous. Particulars: in vivo, iv. The gist of the method: (§1)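 Guinea pigs given 3 mg/kg iv via the jugular vein (n = 6) in a cremophor formulation, with cannulas flushed with heparinized saline. Blood was sampled at 5, 30, 60, 120, 240, 360, 720 and 1440 min. The read-outs were terminal elimination half-life and AUC0–24h.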

Data set [5] can be described thus: Area Under the concentration-time curve from zero time to 24 hr in guinea pig when given at a dose of 10 mg/kg perorally (Microemulsion). Format: ADME, organism-based, Cavia porcellus. Further details: time < 24 hr, dose 10 mg/kg, route oral. To be noted: in vivo, po. The method in brief: (§2)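 Guinea pigs given a single oral dose of 10 mg/kg (n = 7) as a microemulsion (2% DMSO/20% Sandimmon placebo/78% saline) or as a cremophor/2% DMSO formulation. Food was withdrawn up to 18 h predose, and animals carried heparin-flushed cannulas. Blood was sampled at 60, 120, 240, 360, 480, 720 and 1440 min. The read-outs were t1/2, Cmax, AUC0–24h and bioavailability.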

A short description of data set [6]: Half life period in guinea pig when given at a dose of 3 mg/kg intravenously. The data set is classed as ADME, organism-based, Cavia porcellus. Set-up: dose 3 mg/kg, route intravenous. To be noted: in vivo, iv. The gist of the method:
as §1

The test system of data set [7] is Saimiri sciureus. Kind of data set: In vivo Effective peroral dose which inhibits Beta-ala8-Neurokinin A induced bronchoconstriction (dynamic compliance) in squirrel monkey. To be noted: in Primates, po.
Data set [8] is described as follows: Bioavailability in guinea pig (dose 10 mg/kg p.o.). The data set is classed as ADME, organism-based, Cavia porcellus. To be noted: in vivo, po. The gist of the method: as §2
The nature of data set [9]: Area Under the concentration-time curve from zero time to 24 hr in guinea pig when given at a dose of 10 mg/kg perorally (cremophor). Format: ADME, organism-based, Cavia porcellus. Set-up: time < 24 hr, dose 10 mg/kg, route oral. Particulars: in vivo, po. The gist of the method:
as §2

Data set [10] has as its target T2, Substance-K receptor (Cavia porcellus, UniProt Q64077).
T2 sequence (Q64077 whole entry): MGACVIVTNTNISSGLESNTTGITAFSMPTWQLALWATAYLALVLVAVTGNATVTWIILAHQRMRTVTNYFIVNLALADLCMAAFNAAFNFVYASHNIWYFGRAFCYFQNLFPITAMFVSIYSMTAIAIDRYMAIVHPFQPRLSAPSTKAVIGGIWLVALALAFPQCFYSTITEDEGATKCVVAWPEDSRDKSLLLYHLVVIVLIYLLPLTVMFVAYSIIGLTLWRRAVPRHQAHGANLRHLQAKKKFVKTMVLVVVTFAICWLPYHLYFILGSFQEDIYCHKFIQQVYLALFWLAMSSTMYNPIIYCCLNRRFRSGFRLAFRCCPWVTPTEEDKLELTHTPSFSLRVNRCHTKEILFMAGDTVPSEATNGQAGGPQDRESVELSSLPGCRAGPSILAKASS
Kind of data set: In vitro relative antagonist potency towards guinea pig Tachykinin receptor 2. Format: functional. To be noted: read-out: pA2 (converted).

The test system of data set [11] is Saimiri sciureus. Kind of data set: In vivo Effective peroral dose which inhibits Beta-ala8-Neurokinin A induced bronchoconstriction (airways resistance) in squirrel monkey. To be noted: in Primates, po.
Data set [12] deals with Cavia porcellus. Kind of data set: (§3) Half life period in guinea pig when given at a dose of 10 mg/kg perorally. Format: ADME, organism-based. Set-up: dose 10 mg/kg, route oral. Particulars: in vivo, po. The gist of the method:
as §2

Data set [13] can be described thus: as §3. The data set is classed as ADME, organism-based, Cavia porcellus. Further details: dose 10 mg/kg, route oral. Particulars: in vivo, po. The method in brief: as §2
Data set [14] deals with Cavia porcellus. As to the kind of experiment: (§4) Plasma concentration in Blood of guinea pig when given at a dose of 10 mg/kg perorally. Format: ADME, organism-based. Further details: dose 10 mg/kg, route oral. Particulars: in vivo, po. The gist of the method: as §2
Data set [15] is described as follows: as §4. Format: ADME, organism-based, Cavia porcellus. Further details: dose 10 mg/kg, route oral. Particulars: plasma, po. The method in brief: as §2

Structures are written as SMILES. Where “and” joins values, the source holds several entries; their conditions need not be identical. Equal values may be shown once.

Substance-P receptor (Homo sapiens, UniProt P25103), sequence (P25103 whole entry): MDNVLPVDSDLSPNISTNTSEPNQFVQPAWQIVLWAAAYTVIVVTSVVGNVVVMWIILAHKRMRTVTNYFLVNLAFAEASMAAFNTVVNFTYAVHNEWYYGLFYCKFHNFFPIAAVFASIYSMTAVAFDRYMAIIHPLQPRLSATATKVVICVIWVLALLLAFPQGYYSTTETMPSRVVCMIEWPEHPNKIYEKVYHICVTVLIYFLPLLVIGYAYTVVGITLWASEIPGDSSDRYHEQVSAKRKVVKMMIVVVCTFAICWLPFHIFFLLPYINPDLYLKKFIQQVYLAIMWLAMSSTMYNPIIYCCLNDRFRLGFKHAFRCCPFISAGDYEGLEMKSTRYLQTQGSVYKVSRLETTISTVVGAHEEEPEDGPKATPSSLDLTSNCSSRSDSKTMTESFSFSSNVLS

One may read the Ki as the dissociation constant of the complex between target and ligand, obtained from inhibition or displacement. For `CN(C(=O)c1cc(C(F)(F)F)cc(C(F)(F)F)c1)[C@H](/C=C/C(=O)N[C@H]1CCCCNC1=O)Cc1ccc(Cl)c(Cl)c1`, the Ki at Substance-P receptor [1] is 18.2 nM; at Substance-K receptor [2], 182 nM.
Turning to `CN(C(=O)c1cc(C(F)(F)F)cc(C(F)(F)F)c1)[C@H](/C=C/C(=O)N[C@@H]1CCCCNC1=O)Cc1ccc(Cl)c(Cl)c1`, the Ki is 0.832 nM at Substance-P receptor [1] and 457 nM on Substance-K receptor [2].
Regarding `CN(C(=O)c1cc(C(F)(F)F)cc(C(F)(F)F)c1)[C@@H](/C=C/C(=O)N[C@H]1CCCCNC1=O)Cc1ccc(Cl)c(Cl)c1`, the results for the Ki at Substance-P receptor [1] and at Substance-K receptor [2] were 8.71 nM and 102 nM, respectively.
Usually AUC stands for concentration integrated over time. What is called half-life is the time in which the quantity being followed falls by half. Broadly, the ED50 is the dose at which the effect has come halfway, by size or by number of responders. Usually Cmax stands for the peak of the concentration-time curve. Take `CN(C(=O)c1cc(C(F)(F)F)cc(C(F)(F)F)c1)[C@@H](/C=C/C(=O)N[C@@H]1CCCCNC1=O)Cc1ccc(Cl)c(Cl)c1` [DNK333]: the Kb is 11.7 nM at Substance-P receptor [3] and 53.7 nM on Substance-K receptor [10]. In addition, the values for the Ki on Substance-P receptor [1] and on Substance-K receptor [2] were 4.17 nM and 9.55 nM, respectively. For the same compound, the AUC at 24 h in data set [4] was found to be 4690 ng·h/mL; in data set [5], 6380 ng·h/mL; in data set [9], 2710 ng·h/mL. Besides, the half-life in [6] was 4.2 h; in data set [13], 3.8 h. The ED50 in the data set with Saimiri sciureus [7] was 2.8 mg/kg; in the data set with Saimiri sciureus [11], 1 mg/kg. Further, the F in data set [8] is 41% and 17.4%. Besides, the T1/2 in the data set on Cavia porcellus [12] turned out to be 5.4 h. Also, the highest concentration (Cmax) with Cavia porcellus [14] turned out to be 415 ng/mL; in [15], 600 ng/mL.
